This is an account of results in ChEMBL document CHEMBL3525987, “Assessment of exposure of metabolites in preclinical species and humans at steady state from the single-dose radiolabeled absorption, distribution, metabolism, and excretion studies: a case study” (Drug Metab Dispos, 2012).

Holding throughout (conditions): in vivo
Data set [1] has as its system Rattus norvegicus. In words: Drug level in male Sprague-Dawley rat plasma at 10 mg/kg, po administered as single dose via gavage measured after 1 hr by liquid scintillation counting. It counts as ADME, organism-based. Set-up: dose 10 mg/kg, dosed compound name [14C]lixivaptan, route oral. The gist of the method: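 Single oral gavage of [14C]drug (10 mg/kg, 10 ml/kg) as suspension in deionized water with pluronic F68, ~29.8 µCi/mg; SD rats fasted 18 h, fed 4 h post-dose. Blood by cardiac puncture under isoflurane, 3 rats/time/gender, into K2EDTA at 1, 8, 24 h; plasma extracted twice with 2 vol acetonitrile, radio-HPLC on C18 with flow radioactivity detection, expressed as % plasma radioactivity.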

Data set [2] concerns Rattus norvegicus. Nature of the data set: Drug recovery in cage wash/debris of male Sprague-Dawley rat at 10 mg/kg, po administered as single dose via gavage measured after 168 hrs by liquid scintillation counting. The class given is ADME, organism-based. Also noted: dose 10 mg/kg, dosed compound name [14C]lixivaptan, route oral. The gist of the method:
(§1)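 Intact SD rats (3/gender) dosed by gavage with [14C]drug 10 mg/kg (10 ml/kg, pluronic F68/water), housed in metabolism cages; urine and feces at 0-8, 8-24 h, then every 24 h to 7 days. Urine counted by LSC; feces homogenized 20% w/w in water, combusted, trapped CO2 counted; cage wash/debris included; % of dose.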

The nature of data set [3]: Drug recovery in bile of bile duct-cannulated male Sprague-Dawley rat at 10 mg/kg, po administered as single dose via gavage measured from 0 to 48 hrs by liquid scintillation counting. It counts as ADME, organism-based. Set-up: dose 10 mg/kg, dosed compound name [14C]lixivaptan, route oral. The gist of the method: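 Bile-duct cannulated SD rats (n=5) got single gavage of [14C]drug 10 mg/kg as pluronic F68/water suspension. Bile collected on wet ice at 0-4, 4-8, 8-24, 24-48 h; drinking water supplemented with bile salts and electrolytes. Duplicate aliquots counted by liquid scintillation; expressed as % of dose.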

Data set [4] relates to Homo sapiens. Nature of the data set: Drug level in human plasma at 100 mg, po administered as single dose measured after 8 hrs by liquid scintillation counting. It counts as ADME, organism-based. Set-up: dosed compound name [14C]lixivaptan. In outline: (§2)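 Healthy male volunteers fasted ≥10 h, given single oral 100 mg (200 µCi) [14C]drug as two 50-mg capsules with 250 ml water. Plasma (from ~50 ml blood) at 0.5, 2, 4, 8, 12, 24, 36 h, profiled per subject. Acetonitrile extraction, C18 radio-HPLC with 0.2% formic acid acetonitrile/water gradient, on-line radioactivity detection as % plasma radioactivity; ng-equiv/ml from % × total radioactivity.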

In data set [5] the test system is Canis familiaris. In words: Total Drug recovery in male beagle dog at 10 mg/kg, po administered as single dose via gavage measured after 168 hrs by liquid scintillation counting. The class given is ADME, organism-based, Canis lupus familiaris. Also noted: dose 10 mg/kg, dosed compound name [14C]lixivaptan, route oral. In outline: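 Four male dogs, fasted 18 h, given [14C]drug by gavage as a 5.0 mg/ml suspension in pluronic F68/deionized water (2 ml/kg, 1.04 μCi/mg), followed by a 10 ml water rinse. Urine and feces collected frozen over dry ice at 0-8, 8-24 h, then every 24 h for 7 days. Feces combusted before LSC; total includes cage wash/debris.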

The test system of data set [6] is Homo sapiens. In words: AUC(0 to infinity) as total radioactivity in human plasma at 100 mg, po administered as single dose by LC-MS/MS analysis. It counts as ADME, organism-based. Set-up: dose 100 mg, route oral, dosed compound name [14C]lixivaptan, time infinity. In outline: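 Fasted healthy males took one oral 100 mg (200 µCi) [14C]lixivaptan dose. Plasma was drawn from predose to 144 h. Total radioactivity was measured by LSC and converted to ng-equiv/ml via the dose specific activity; lixivaptan by validated LC-MS/MS. Noncompartmental analysis: Cmax observed; kel by log-linear regression; AUC0-t by linear trapezoid; extrapolation as Cest/kel.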

Data set [7] concerns Rattus norvegicus. In words: AUC(0 to infinity) as total radioactivity in female Sprague-Dawley rat plasma at 10 mg/kg, po administered as single dose via gavage […]. It counts as ADME, organism-based. Also noted: time infinity, dose 10 mg/kg, dosed compound name [14C]lixivaptan, route oral. In outline: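 Jugular-cannulated Sprague-Dawley rats (5/gender) were fasted 18 h and gavaged once with 10 mg/kg [14C]lixivaptan suspended in water/pluronic F68. K2EDTA blood was taken at 0.25–168 h, with donor blood replaced from 1 h on. Total radioactivity was read by LSC (ng-equiv/ml) and parent by validated LC-MS/MS. Noncompartmental Cmax, log-linear kel and trapezoidal AUC followed.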

Data set [8] relates to Rattus norvegicus. Nature of the data set: AUC (0 to 24 hrs) in female Sprague-Dawley rat at 10 mg/kg, po administered as single dose via gavage. Set-up: time < 24 hr, dose 10 mg/kg, dosed compound name [14C]lixivaptan, route oral. The class given is ADME, organism-based, Plasma. In outline: (§3)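 Sprague-Dawley rats (9/gender) were fasted 18 h and gavaged once with [14C]lixivaptan at 10 mg/kg (10 ml/kg), about 29.8 µCi/mg, suspended in deionized water with pluronic F68. Plasma came by cardiac puncture under isoflurane at 1, 8 and 24 h (3/gender/time) and was extracted twice with 2 volumes of acetonitrile. C18 radio-HPLC with a flow scintillation detector gave percent of plasma radioactivity per peak.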

In data set [9] the test system is Canis familiaris. Nature of the data set: Drug level in beagle dog plasma at 10 mg/kg, po administered as single dose measured after 24 hrs by liquid scintillation counting. It counts as ADME, organism-based, Canis lupus familiaris. Set-up: dose 10 mg/kg, dosed compound name [14C]lixivaptan, route oral. The gist of the method:
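Four male beagles fasted 18 h were gavaged once with [14C]lixivaptan at 10 mg/kg (2 ml/kg). The 5.0 mg/ml suspension was in deionized water with pluronic F68 (1.04 µCi/mg). Jugular K2EDTA plasma was taken at 2, 8 and 24 h and extracted twice with 2 volumes of acetonitrile. Profiling used C18 radio-HPLC (ammonium formate/acetonitrile gradient) with on-line flow scintillation detection. Each peak is reported as percent of plasma radioactivity.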

Data set [10] has as its system Homo sapiens. In words: Drug level in human plasma at 100 mg, po administered as single dose measured after 12 hrs by liquid scintillation counting. It counts as ADME, organism-based. Also noted: dosed compound name [14C]lixivaptan. The gist of the method: as §2
Data set [11] in a line: Drug recovery in feces of female Sprague-Dawley rat at 10 mg/kg, po administered as single dose via gavage measured after 168 hrs by liquid scintillation counting. Set-up: dose 10 mg/kg, dosed compound name [14C]lixivaptan, route oral. It counts as ADME, organism-based. The gist of the method:
as §1

A short description of data set [12]: Drug recovery in urine of human at […], po administered as single dose measured after 168 hrs by liquid scintillation counting. It counts as ADME, organism-based. Also noted: dosed compound name [14C]lixivaptan, route oral. The gist of the method: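 Healthy male volunteers given single oral 100 mg (200 µCi) [14C]drug capsules after ≥10 h fast. Urine at 0-4, 4-8, 8-12, 12-24 h then 24-h intervals; feces as passed, to 168 h. Urine LSC; feces homogenized in water, combusted, LSC; % of dose.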

In data set [13] the test system is Homo sapiens. Nature of the data set: Cmax in human at 100 mg, po.
The test system of data set [14] is Rattus norvegicus. Nature of the data set: Drug level in female Sprague-Dawley rat plasma at 10 mg/kg, po administered as single dose via gavage measured after 8 hrs by liquid scintillation counting. Also noted: dose 10 mg/kg, dosed compound name [14C]lixivaptan, route oral. It counts as ADME, organism-based. The gist of the method:
as §3

The test system of data set [15] is Homo sapiens. In words: Drug level in human plasma at 100 mg, po administered as single dose measured after 4 hrs by liquid scintillation counting. Also noted: dosed compound name [14C]lixivaptan. It counts as ADME, organism-based. In outline:
as §2

For data set [16], the system named is Homo sapiens. In words: Half life as total radioactivity in human plasma at 100 mg, po administered as single dose by LC-MS/MS analysis. The class given is ADME, organism-based. Set-up: dosed compound name [14C]lixivaptan. In outline:
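Single oral 100 mg [14C]drug to healthy male volunteers; plasma at 0.25-144 h. Parent by validated LC-MS/MS, total radioactivity by LSC as ng-equiv/ml; Tmax from observed data; t1/2 = 0.693/kel from log-linear terminal regression.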

Data set [17] has as its system Canis familiaris. In words: Half life as total radioactivity in male beagle dog plasma at 10 mg/kg, po administered as single dose by LC-MS/MS analysis. It counts as ADME, organism-based, Canis lupus familiaris. Set-up: dose 10 mg/kg, dosed compound name [14C]lixivaptan, route oral. The gist of the method: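 Male beagles given 10 mg/kg [14C]drug oral suspension; jugular K2EDTA blood at 0.25-168 h. Parent by validated LC-MS/MS, total radioactivity by LSC; Tmax observed; t1/2 = 0.693/kel from terminal log-linear regression.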

`Cc1ccc(F)cc1[14C](=O)Nc1ccc(C(=O)N2Cc3cccn3Cc3ccccc32)c(Cl)c1`: the Compound recovery is 4.1% with Rattus norvegicus [1]; 6.7% with Homo sapiens [4]; 7.4% in the data set on Canis familiaris [9]; 5.6% with Homo sapiens [10]; 12.2% in the data set with Rattus norvegicus [14]; 8% in the data set on Homo sapiens [15]. Further, the Radiolabel recovery in the data set on Rattus norvegicus [2] is 2.2%; in data set [3], 65.4%; in the data set with Canis familiaris [5], 95.9%; in [11] it was 92%; in data set [12], 20.5%. Further, the values for the AUC with Homo sapiens [6], in the data set on Rattus norvegicus [7] and in the data set with Rattus norvegicus [8] were 26200 ng.Eq.hr/ml, 37200 ng.Eq.hr/ml and 5580 ng.Eq.hr/ml, respectively. The compound also gave a Cmax in the data set with Homo sapiens [13] of 454 ngequiv/ml. Besides, the t1/2 stood at 25.5 h in the data set on Homo sapiens [16] and 69.7 h in the data set with Canis familiaris [17].
